The list is not random: actives were taken first. Their share in the collection is about 12%.
CHOP inh – inhibitors of CHOP induction in ER stress response; AID 2732; 3.8% of 220,000 active; inhibition, % at 10 µM; CHO-K1 CHOP-promoter luciferase, tunicamycin-induced, 15-18 h;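 active means compounds that reduced the stress-induced luciferase reporter signal by more than about 70% of percent inhibition, limit read from the data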;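 further: 0% = tunicamycin plus vehicle and 100% = wells without tunicamycin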
Wee1 degr inh – blocks degradation of human Wee1 kinase; AID 1321; 1.2% of 220,000 active; HeLa Luc-Wee1K328M stability, luciferase luminescence; 100% = proteasome inhibitor MG132 effect; P30291; reporter increase, % at 5 µM;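 active means activation above the mean of all tested compounds plus 3 SD, set per screening run, cut at about 8.8% in these data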;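 further: cells exposed to compound for 20 h before luminescence read; 0% = DMSO alone and 100% = MG132 at 30 µM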
Target sequence (P30291 whole entry K328M): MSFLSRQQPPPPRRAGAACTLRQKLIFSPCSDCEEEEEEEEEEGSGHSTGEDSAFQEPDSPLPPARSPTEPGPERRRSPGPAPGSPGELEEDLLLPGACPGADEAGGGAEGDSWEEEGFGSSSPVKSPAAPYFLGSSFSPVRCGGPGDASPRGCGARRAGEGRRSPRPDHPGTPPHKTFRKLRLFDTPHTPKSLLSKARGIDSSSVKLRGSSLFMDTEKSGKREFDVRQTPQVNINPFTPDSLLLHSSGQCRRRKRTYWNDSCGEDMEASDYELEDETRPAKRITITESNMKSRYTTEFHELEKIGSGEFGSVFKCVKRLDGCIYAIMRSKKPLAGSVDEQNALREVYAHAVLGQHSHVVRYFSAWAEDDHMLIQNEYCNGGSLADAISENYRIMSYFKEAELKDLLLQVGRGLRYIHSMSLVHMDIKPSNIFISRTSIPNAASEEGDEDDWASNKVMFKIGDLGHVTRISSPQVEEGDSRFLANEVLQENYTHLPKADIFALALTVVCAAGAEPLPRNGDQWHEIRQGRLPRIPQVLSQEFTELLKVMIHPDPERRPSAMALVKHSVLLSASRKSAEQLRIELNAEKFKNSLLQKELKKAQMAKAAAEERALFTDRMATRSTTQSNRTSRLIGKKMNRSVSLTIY
Rad51 HR inh – blocks human Rad51 in homologous recombination; Q06609; hRad51 DNA strand exchange, fluorescence dequenching; inhibition, % at 10 µM; 0.085% of 200,000 active; AID 1385;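 active means inhibition above 40% at the single screening dose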;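 further: 0% = DMSO control wells and 100% = blanks with heterologous ssDNA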
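material = hRad51 filaments on single-stranded DNA | timing = filaments 15 min 37 °C, then compound 30 min | signal = FRET fluorescence dequenching, excitation 485 nm, emission 520 nm | benchmarks = control wells and blank wells on each plate | evaluation = percent inhibition relative to plate controls and blanks | compound = 10 µM final, single point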
Lmaj promast – reduces viability of Leishmania major promastigotes; inhibition, % at 10 µM; AID 1063; 9% of 200,000 active; resazurin fluorescence viability;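 further: promastigotes grown with compound for 44 hours at 28 °C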
Arbovirus anti – blocks arbovirus infection; AID 1251; arbovirus infection cell-based antiviral screen; inhibition, % at 10 µM; 0.37% of 200,000 active; in the data active means inhibition above about 30%
PKD1 kinase inh – inhibitors of human PKD1 kinase; PKD1 kinase fluorescence polarization assay; 0.056% of 200,000 active; inhibition, % (no concentration beside the values); AID 797
* hit, by the source's call; nt = no result given. Unless noted, no stated cut-off is given here; in the data, active means inhibition above about 50%; inactive means the rest.

SMILES | CHOP inh | Wee1 degr inh | Rad51 HR inh | Lmaj promast | Arbovirus anti | PKD1 kinase inh
C(=N\Nc1nc(-c2ccccc2)cs1)/c1cccs1 | 16 | -1 | -3 | 5 | 35* | -1
CC(=O)n1nc(-c2ccccc2)nc1NCc1ccc(N(C)C)cc1 | 8 | 2 | 5 | -7 | -2 | -9
Cc1nn(-c2cc(N3CCCCC3)ccc2[N+](=O)[O-])c(=O)c2ccccc12 | 13 | 2 | 1 | 21 | -19 | 2
CC1CCN(CCNC(=O)c2ccc(NC(=O)C3CCCO3)cc2)CC1 (configuration not stated) | 9 | 9.3* | -9 | -1 | 6 | -16
CCCc1cc(=O)oc2cc(OCC(=O)NCc3cccs3)ccc12 | 28 | -1 | -1 | 71* | -2 | -11
CCC1(C)Cc2nc3[nH]c(=S)n(-c4ccccc4C)c(=O)c3cc2CO1 (configuration not stated) | -14 | 4 | 6 | nt | nt | nt
Fc1ccc(/C=C2\CCCC3=C2Nc2ncnn2C3c2ccc(F)cc2)cc1 (configuration not stated) | -10 | 0 | -6 | 73* | -48 | 1
COC(=O)[C@H](CCSC)NS(=O)(=O)c1ccccc1Br | 1 | nt | -10 | nt | nt | nt
COC(=O)CC/C(O)=C1\C(=O)CC(C)(C)CC1=NCCc1nc2ccccc2[nH]1 | 8 | 0 | 4 | 6 | 6 | -1
O=C(/C=C/c1ccc([N+](=O)[O-])s1)N1CCCC1 | -5 | -1 | 8 | 88* | 3 | -3
CCOC(=O)c1c(-c2ccc(C)o2)csc1NC(=S)NC(=O)c1ccccc1Br | 15 | 0 | 2 | 18 | 47* | 4
c1csc(CNc2ncnc3sccc23)c1 | nt | 0 | -5 | 9 | 5 | -4
O=C1c2ccccc2C(=O)N1c1ncn[nH]1 | 5 | -1 | -15 | nt | nt | nt
Cc1ccc(C(=O)N/C(=C\c2ccc(-c3ccc(Br)cc3)o2)C(=O)NCCCN(C)C)cc1 | 33 | -2 | -255 | 100* | -29 | -2
C=CCCCCCCCCC(=O)NNC1=CC(=O)CC(C)(C)C1 | 0 | 4 | 1 | -4 | 10 | -8
O=C(CN(c1ccc2c(c1)OCCO2)S(=O)(=O)c1ccccc1)NCC1CCCO1 (configuration not stated) | 28 | 2 | -3 | -4 | 14 | -6
NS(=O)(=O)c1ccc(NC(=O)/C=C/c2cccs2)cc1 | -4 | 6 | -1 | nt | nt | nt
Cc1ncc(CO)c(/C=N/NC(=S)Nc2ccc(Cl)c(Cl)c2)c1O | 46 | 5 | nt | 73* | -16 | -1
COc1ccc(/C(C)=N/Nc2ccc(C(=O)O)cc2)c(OC)c1 | 2 | -4 | 4 | 53* | -3 | -11
CCCCCc1cc(=O)oc2c(C(CCN(CC)CC)c3ccc(N(C)C)cc3)c(OC)cc(OC)c12 (configuration not stated) | 64 | nt | 4 | nt | nt | nt
Cc1cc(Nc2ccc3c(c2)OCCO3)c2cccc(C)c2n1 | -30 | 8 | 9 | 85* | -26 | 1
Cc1ccc(C(=O)COC(=O)c2ccc3c(c2)C(=O)N(c2cccc4ncccc24)C3=O)cc1 | 39 | 7 | 3 | 76* | 5 | -6
COc1cccc(C(=O)N2CCN(C3CCC(c4ccccc4)CC3)CC2)c1 (configuration not stated) | 45 | 3 | -7 | 89* | 7 | -1
Cc1ccc(NS(=O)(=O)c2ccc3c(c2)C(=O)c2ccccc2C3=O)c(C)c1 | 80* | -4 | 3 | -3 | -10 | 7
Cc1ccc2nc(NC(=O)c3ccc(S(=O)(=O)N4CCCc5ccccc54)cc3)sc2c1 | 76* | 2 | -1 | 98* | -12 | -10
SMILES | CHOP inh | Wee1 degr inh | Rad51 HR inh | Lmaj promast | Arbovirus anti | PKD1 kinase inh
C=CC(=O)NC(NC(=O)C=C)c1ccccc1F | 13 | 9 | -11 | nt | nt | nt
O=C(O)c1cc(C(=O)C2CCCCC2)c[nH]1 | -7 | 0 | -1 | -5 | 8 | 112*
Cc1ccc(S(=O)(=O)N2CCN(Cc3ccccc3)CC2)c(C)c1N(C)S(=O)(=O)c1ccccc1 | 14 | 3 | -4 | 9 | 11 | 3
O=C(NC(=S)N(Cc1ccccc1)c1ccccn1)C1CC1 | -12 | -4 | 3 | -4 | -13 | -1
COc1ccc(S(=O)(=O)N(CCCN2CCOCC2)Cc2cccc3ccccc23)cc1 | 50 | 3 | 7 | 99* | -1 | -1
Cc1ccccc1C1C(C#N)=C2N=C(N)c3ccccc3N2C2=C1C(=O)CCC2 (configuration not stated) | -13 | 1 | -15 | nt | nt | nt
Cn1c(CN2CCCC(C(=O)c3ccc4c(c3)OCO4)C2)nc2ccccc21 (configuration not stated) | 18 | 2 | 22 | 35 | 0 | 6
COc1ccc(/C=C/C(=O)NC(=S)NNC(=O)c2cc(OC)c(OC)c(OC)c2)cc1 | 89* | -3 | 18 | nt | nt | nt
O=C1/C(=C/c2ccccc2)NC(=S)N1C(c1ccccc1)c1ccccc1 | 89* | -2 | -1 | 2 | -19 | -9
c1ccc(-c2csc3ncnc(NCC4COc5ccccc5O4)c23)cc1 (configuration not stated) | 93* | -1 | 21 | 17 | -24 | 2
O=C1CNC(=S)N1Cc1ccccc1 | -15 | 9.5* | 2 | -2 | 1 | -1
Cc1cccc(NC(=O)Nc2ccc(C#N)cc2)n1 | 77* | -3 | 2 | 35 | 8 | -1
CC1C/C(=N/Nc2nc3ccccc3[nH]2)CC(C)(C)C1 (configuration not stated) | -32 | 10* | nt | 85* | -24 | 4
Oc1c(Cl)cc(Cl)c2cccnc12 | -14 | 2 | 7 | 96* | -18 | -5
CCN1CCN(c2cc(N3CCc4ccccc4C3)c(F)cc2[N+](=O)[O-])CC1 | 15 | -1 | -3 | 61* | -30 | 1
Nc1c(C(=O)NCc2ccco2)c2nc3ccccc3nc2n1CCc1ccc(F)cc1 | 59 | 0 | 2 | 99* | -11 | 1
COc1ccc(-c2nnc(NC(=O)c3ccc(S(=O)(=O)N4CCCc5ccccc54)cc3)o2)cc1 | 17 | -3 | nt | 99* | -28 | -3
CS(=O)(=O)c1ccc(C(=O)Nc2ccc(N3CCOCC3)cc2)c(Cl)c1 | 6 | 0 | 2 | 4 | 2 | 2
Fc1ccc(NC(=S)NNc2ncc(C(F)(F)F)cc2Cl)c(F)c1 | 34 | -2 | -2 | 9 | -7 | 9
Cc1cccn2c(CNCC3(c4ccccc4)CCCC3)c(C(=O)N3CCOCC3)nc12 | 14 | 4 | 1 | 14 | 25 | 2
Cc1nc(-c2ccc(Br)cc2)ccc1C(=O)O | 6 | -2 | 4 | -9 | 2 | -7
O=S(=O)(NCCSc1ccccc1)c1cccs1 | 34 | -2 | 10 | -2 | 12 | -8
O=C(/C=C/c1ccc(S(=O)(=O)N2CCOCC2)cc1)NCc1ccc(Cl)cc1 | 1 | -1 | -11 | 18 | 0 | -9
CCOc1cc(/C=C/C(=O)O)ccc1OCc1ccccc1 | -9 | -2 | -18 | 5 | 5 | 3
COc1cccc(CNc2ccccc2O)c1OCc1ccccc1F | 68 | -1 | 2 | 62* | -1 | -2

Screens: PubChem BioAssay, several laboratories
